# tolC growth inh: growth inhibitors of E. coli tolC mutant, primary screen, strain BW25113 ΔtolC::kan, 384-well. OD615. growth inhibition, % at 10 µM (by protocol). hit rate 2.2% among 65,000;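 active = growth inhibition at or above a cutoff equal to the mean over every tested compound plus 3 SD, cut at about 60% in these data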;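 also: growth measured after 20 h incubation at 37 °C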
#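 Material: E. coli BW25113 ΔtolC::kan, tolC deletion mutant strain. Measure: percent growth inhibition. Schedule: 37 °C, 20 h exposure. Doses: single-point testing at 10 µM. Signal: A615 absorbance measurement. Buffer or medium: kanamycin-containing LB broth (50 µg/mL).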
# PostGolgi ctrl: growth inhibition of yeast control strain, primary screen, counter-screen for post-Golgi transport modulator project | efflux-deficient yeast background strain, growth absorbance A615, 16 h | inhibition, % at 10 µM | hit rate 5% among 98,000 | AID 738, 2007
# PostGolgi yeast: phenotypic screen on post-Golgi transport, primary screen; post-Golgi transport phenotypic cell assay; inhibition, % at 10 µM; hit rate 0.9% among 98,000; AID 739, 2007;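 also: yeast cells grown in 1536-well plates; yeast grown about 18 h at 30C before absorbance read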
# E coli WT exp: growth inhibitors of wild-type E. coli, primary screen, strain BW25113, expanded library, OD600; OD600 absorbance; growth inhibition, % at 100 µM; hit rate 0.15% among 98,000; AID 710, 2007;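 active = growth inhibition above about 50% at one test dose, limit read from the data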;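 also: growth measured after 20 h incubation at 37 °C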
# PLAP activator: PLAP enzyme activators, biochemical, luminescence, HTS; purified PLAP enzyme, luminescent substrate read-out; hits give high values; activation fold at 20 µM; hit rate 1.2% among 96,000; in the data active = activation fold above about 2
# Target sequence (P05187 whole entry, looked up): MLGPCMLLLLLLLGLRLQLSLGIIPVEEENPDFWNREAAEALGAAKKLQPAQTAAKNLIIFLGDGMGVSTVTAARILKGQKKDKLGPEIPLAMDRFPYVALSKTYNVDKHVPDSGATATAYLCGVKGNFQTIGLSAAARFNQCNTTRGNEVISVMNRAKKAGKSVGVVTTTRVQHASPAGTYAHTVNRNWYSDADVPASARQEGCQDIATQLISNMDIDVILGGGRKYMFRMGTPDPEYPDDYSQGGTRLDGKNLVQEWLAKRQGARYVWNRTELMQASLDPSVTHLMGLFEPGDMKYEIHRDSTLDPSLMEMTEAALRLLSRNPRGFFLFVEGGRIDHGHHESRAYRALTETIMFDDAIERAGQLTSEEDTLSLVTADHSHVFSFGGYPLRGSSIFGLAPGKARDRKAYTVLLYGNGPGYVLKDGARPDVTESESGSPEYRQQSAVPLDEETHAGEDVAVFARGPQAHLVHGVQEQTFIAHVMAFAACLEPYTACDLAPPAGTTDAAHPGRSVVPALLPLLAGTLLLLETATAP
# An asterisk follows results filed as active; x = not tested or not shown. An excerpt weighted towards active compounds, which were near 7.2% of everything screened. Rule as the data show it, unless noted: active = inhibition above about 30%; inactive = the rest.
SMILES,tolC growth inh,PostGolgi ctrl,PostGolgi yeast,E coli WT exp,PLAP activator
c1ccc(CNc2nc3ccccc3n3cnnc23)cc1,x,13,-16,-4,0.9
COc1ccccc1CN(Cc1ccco1)S(=O)(=O)c1ccc(-n2cnnn2)c(OC)c1,29,36*,22,-18,0.7
CCOC(=O)Cc1nnc2c(Nc3ccc(C)cc3)nc3nonc3n12,57,-3,14,8,1.4
CCn1c(SCC(N)=O)nc2c(c1=O)C1(CCCC1)Cc1ccccc1-2,x,50*,-10,8,1.1
Cc1nn(C)cc1/C=C1\SC(=S)NC1=O,x,-1,-2,-1,1.1
CCN(CC)S(=O)(=O)c1ccc(OC)c(NC(=O)CSc2ccccc2)c1,x,16,-6,-9,1.2
Cc1nn(C(C)(C)C)c(OC(=O)c2ccc3c(c2)OCO3)c1Sc1ccccc1,x,10,-8,-13,1.3
CCOc1ccccc1C1C(C(=O)OC)=C(N)OC2=C1C(=O)CCC2 (centres undefined),-14,8,-3,2,1.1
Cc1cccc(N2CCN(C(=O)c3cc4c(C)nc5ccccc5c4o3)CC2)c1C,1,x,x,x,x
CCCCOC(=O)Nc1cc(C(=O)OC)ccc1C(=O)OC,67*,10,5,-1,0.8
O=C(COc1ccccc1)N1CCN(c2ncnc3c2cnn3-c2ccccc2)CC1,6,7,9,-17,1.6
CCOC(=O)/C(C#N)=C/C1=C(N2CCCC2)CC(C)(CC)OC1 (centres undefined),x,16,4,-13,1
CC(C)c1ccc(Nc2nc(NCc3ccco3)nc(N3CCOCC3)n2)cc1,66*,4,5,-7,0.9
O=C(Nc1ccccc1Oc1ccccc1)c1ccc(Br)o1,25,51*,3,-1,1
N#Cc1nc(COc2ccc(F)cc2)oc1N1CCN(Cc2ccccc2)CC1,65*,27,-7,-13,1.2
COCCn1c(=NC(=O)CSCC(=O)NC2CCCCC2)sc2cc(OC)ccc21,-12,48*,5,-8,0.9
CCCCCn1c(=NC(=O)c2ccco2)c(C(=O)OCC)cc2c(=O)n3ccccc3nc21,8,33*,-4,-5,1.2
CCn1c(SCC(=O)N2c3ccccc3Sc3ccccc32)nnc1-c1ccco1,32,11,-5,-11,1
COc1ccc(C(C(=O)OC(C)CN(C)C)c2ccccc2)cc1 (centres undefined),-18,1,35*,3,1.2
COc1ccc2[nH]c3c(=O)n(CCCCC(=O)N4CCCC4)c(=S)[nH]c3c2c1,100*,-12,4,1,1.1
CCCn1c(N)c(C(c2ccc(C(=O)OC)cc2)N2CCN(c3ccccc3)CC2)c(=O)[nH]c1=O (centres undefined),0,-3,-23,5,1.8
Cc1ccc(OCC(=O)N2CCN(c3nnc(-c4ccc(C)cc4)c4ccccc34)CC2)cc1,x,71*,-2,-9,1.8
Brc1ccc(CSc2nnc(-c3ccccn3)n2Cc2ccco2)cc1,98*,33*,3,-10,1.3
CCN(CC(O)Cn1c2ccccc2c2ccccc21)S(=O)(=O)c1ccc(F)cc1 (centres undefined),x,50*,4,-8,1.5
CCC(C)NC(=O)c1ccccc1NC(=O)COc1ccc(OC)cc1 (centres undefined),x,2,6,2,0.7
SMILES,tolC growth inh,PostGolgi ctrl,PostGolgi yeast,E coli WT exp,PLAP activator
OCCN1CCN(c2nc(-c3ccccc3)c3cc(Cl)ccc3n2)CC1,100*,9,11,17,1.4
CCC(C)(C)n1nnnc1C(c1ccc2ncccc2c1)N1CCN(c2nc3ccccc3s2)CC1 (centres undefined),34,34*,-2,-14,1.6
O=C(CN1C(=O)c2ccccc2C1=O)OCN1C(=O)c2ccccc2C1=O,9,x,x,x,x
N#CC1=C(N)Oc2n[nH]c(-c3ccc(F)cc3)c2C1c1cccnc1 (centres undefined),9,2,6,2,2*
CC(C)c1ccc2c(c1)C(c1ccc(N3CCOCC3)cc1)=NNC(c1cccs1)=N2,x,42*,-1,-12,1.2
CC(=O)Nc1sc2c(c1C(c1ccc(Cl)cc1)N1CCOCC1)CCCC2 (centres undefined),x,31*,29,5,1.6
O=C(C1CCN(C2CC(=O)N(Cc3ccccc3)C2=O)CC1)N1CCCCCC1 (centres undefined),-5,3,32*,5,2*
CCOc1ccc2nc(NC(=O)CN3CCC(n4nnc5cc(C(F)(F)F)ccc54)CC3)sc2c1,x,35*,-1,-4,1
O=C1c2ccccc2C(Nc2ccc3c(c2)OCCO3)N1Cc1ccccc1 (centres undefined),28,12,-14,-8,1.3
CCN1c2cccc3cccc(c23)S1(=O)=O,x,-5,-11,-2,0.8
Cc1nc2sc(C(c3ccc(Cl)cc3)N3CCN(c4ccccc4F)CC3)c(O)n2n1 (centres undefined),16,32*,2,-12,1
O=C(NCC(c1cccnc1)N1CCN(c2ccccc2)CC1)c1ccc2c(c1)OCO2 (centres undefined),-5,8,74*,1,1.6
CC1Cc2nc(SCC(=O)NCc3ccco3)n(Cc3ccccc3)c(=O)c2S1 (centres undefined),13,43*,-15,-9,0.9
CC1(C)CC2CC(C)(CN2C(=O)c2cccs2)C1 (centres undefined),10,6,-2,0,1.1
CCCC(C)C(=O)Nc1ccccc1C(=O)OCC (centres undefined),x,10,20,10,1.1
O=C(CSc1nc2ccccc2o1)NCCOc1ccccc1,26,10,-1,11,1
O=[n+]1c2c(n([O-])c3cc(F)c(F)cc31)CCCC2,17,-5,9,5,0.9
O=C(Nc1ccccc1-c1nnn(CC(=O)N2CCc3ccccc3C2)n1)C1CCC1,x,6,3,1,0.9
O=C(NCCCc1ccccc1)c1ccccc1O,67*,8,-11,26,1.1
Cc1occc1-c1nnc(SCC(=O)Nc2ccccc2)n1C(C)c1ccccc1 (centres undefined),19,24,1,-1,1.6
COC(=O)c1sccc1NC(=O)c1ccc(Br)s1,x,1,7,-8,1.2
COc1ccccc1NC(=O)C1=C(C)NC2=C(C(=O)CCC2)C1c1ccc2c(c1)OCO2 (centres undefined),25,0,18,-2,1.4
COc1cc(-c2nc(-c3cccc(C)c3)no2)cc(OC)c1OC,67*,x,x,x,x
C(=N\Nc1nc2ccccc2s1)/c1cccs1,x,31*,-7,1,1.5
NC1C2CN(c3nc4c(cc3F)c(=O)c(C(=O)O)cn4-c3ccc(F)cc3F)CC12 (centres undefined),100*,1,-2,97*,0.7
CN=C(Nc1cc(Cl)ccc1Cl)SC1CC(=O)N(c2ccc(C(=O)OC)cc2)C1=O (centres undefined),x,38*,17,-3,1.3
Cc1ccnc2nc(C(=O)Nc3nccs3)nn12,x,7,-12,0,1.3

# Source: PubChem BioAssay
